From ChEMBL document CHEMBL1155468, “Syntheses and evaluation of anticonvulsant profile and teratogenicity of novel amide derivatives of branched aliphatic carboxylic acids with 4-aminobenzensulfonamide” (J Med Chem, 2010)
Active and inactive are the calls of the source. The rule behind the calls is not given here.

What was measured:
[1] = system: Mus musculus; assay: Anticonvulsant activity in CF1 albino mouse assessed as inhibition of subcutaneous pentylenetetrazole-induced seizures at 30 mg/kg, ip after 0.5 hrs; format: functional, organism-based; parameters: dose 30 mg/kg
Summary of the method: (§1)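 Adult male CF no. 1 albino mice (18-25 g) dosed ip with compound suspended in 0.5% methylcellulose (0.01 mL/g). Convulsant: pentylenetetrazol dissolved in 0.9% saline as a 0.85% solution for mice, given subcutaneously.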

[2] = system: Mus musculus; assay: Anticonvulsant activity in CF1 albino mouse assessed as inhibition of subcutaneous pentylenetetrazole-induced seizures at 100 mg/kg, ip after 0.5 hrs; format: functional, organism-based; parameters: dose 100 mg/kg; summary of the method: as §1
[3] = system: Mus musculus; assay: Anticonvulsant activity in CF1 albino mouse assessed as inhibition of subcutaneous pentylenetetrazole-induced seizures at 300 mg/kg, ip after 0.5 hrs; format: functional, organism-based; parameters: dose 300 mg/kg; summary of the method: as §1
[4] = system: Mus musculus; assay: Anticonvulsant activity in CF1 albino mouse assessed as inhibition of subcutaneous pentylenetetrazole-induced seizures at 30 mg/kg, ip after 4 hrs; format: functional, organism-based; parameters: dose 30 mg/kg; summary of the method: as §1
[5] = system: Mus musculus; assay: Anticonvulsant activity in CF1 albino mouse assessed as inhibition of subcutaneous pentylenetetrazole-induced seizures at 100 mg/kg, ip after 4 hrs; format: functional, organism-based; parameters: dose 100 mg/kg; summary of the method: as §1
[6] = system: Mus musculus; assay: Anticonvulsant activity in CF1 albino mouse assessed as inhibition of maximal electroshock-induced seizures at 30 mg/kg, ip after 0.5 hrs; format: functional, organism-based; parameters: dose 30 mg/kg
Summary of the method: (§2)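 Test compounds suspended in 0.5% methylcellulose and given ip to adult male CF no. 1 albino mice (18-25 g) at 0.01 mL/g body weight before maximal electroshock challenge.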

[7] = system: Mus musculus; assay: Anticonvulsant activity in CF1 albino mouse assessed as inhibition of maximal electroshock-induced seizures at 100 mg/kg, ip after 0.5 hrs; format: functional, organism-based; parameters: dose 100 mg/kg; summary of the method: as §2
[8] = system: Mus musculus; assay: Anticonvulsant activity in CF1 albino mouse assessed as inhibition of maximal electroshock-induced seizures at 300 mg/kg, ip after 0.5 hrs; format: functional, organism-based; parameters: dose 300 mg/kg; summary of the method: as §2
[9] = system: Mus musculus; assay: Anticonvulsant activity in CF1 albino mouse assessed as inhibition of maximal electroshock-induced seizures at 30 mg/kg, ip after 4 hrs; format: functional, organism-based; parameters: dose 30 mg/kg; summary of the method: as §2
[10] = system: Mus musculus; assay: Anticonvulsant activity in CF1 albino mouse assessed as inhibition of maximal electroshock-induced seizures at 100 mg/kg, ip after 4 hrs; format: functional, organism-based; parameters: dose 100 mg/kg; summary of the method: as §2
[11] = system: Mus musculus; assay: Anticonvulsant activity in CF1 albino mouse assessed as inhibition of maximal electroshock-induced seizures at 300 mg/kg, ip after 4 hrs; format: functional, organism-based; parameters: dose 300 mg/kg; summary of the method: as §2
[12] = system: Mus musculus; assay: Anticonvulsant activity in CF1 albino mouse assessed as inhibition of subcutaneous pentylenetetrazole-induced seizures at 300 mg/kg, ip after 4 hrs; format: functional, organism-based; parameters: dose 300 mg/kg; summary of the method: as §1
[13] = system: Mus musculus; assay: Neurotoxicity in CF1 albino mouse assessed as motor impairment at 30 mg/kg, ip after 0.5 hrs; format: toxicity, organism-based; parameters: dose 30 mg/kg, route intraperitoneal; details: in vivo
[14] = system: Mus musculus; assay: Neurotoxicity in CF1 albino mouse assessed as motor impairment at 100 mg/kg, ip after 0.5 hrs; format: toxicity, organism-based; parameters: dose 100 mg/kg, route intraperitoneal; details: in vivo
[15] = system: Mus musculus; assay: Neurotoxicity in CF1 albino mouse assessed as motor impairment at 300 mg/kg, ip after 0.5 hrs; format: toxicity, organism-based; parameters: dose 300 mg/kg, route intraperitoneal; details: in vivo
[16] = system: Mus musculus; assay: Neurotoxicity in CF1 albino mouse assessed as motor impairment at 30 mg/kg, ip after 4 hrs; format: toxicity, organism-based; parameters: dose 30 mg/kg, route intraperitoneal; details: in vivo
[17] = system: Mus musculus; assay: Neurotoxicity in CF1 albino mouse assessed as motor impairment at 100 mg/kg, ip after 4 hrs; format: toxicity, organism-based; parameters: dose 100 mg/kg, route intraperitoneal; details: in vivo
[18] = system: Mus musculus; assay: Neurotoxicity in CF1 albino mouse assessed as motor impairment at 300 mg/kg, ip after 4 hrs; format: toxicity, organism-based; parameters: dose 300 mg/kg, route intraperitoneal; details: in vivo
[19] = system: Rattus norvegicus; assay: Anticonvulsant activity in po dosed rat assessed as inhibition of maximal electroshock-induced seizures
[20] = system: Rattus norvegicus; assay: Neurotoxicity in Sprague-Dawley rat assessed as motor impairment at 30 mg/kg, po after 0.25 to 4 hrs; details: in vivo
[21] = system: Rattus norvegicus; assay: Anticonvulsant activity in Sprague-Dawley rat assessed as inhibition of maximal electroshock-induced seizures at 30 mg/kg, po after 1 hr
[22] = system: Rattus norvegicus; assay: Anticonvulsant activity in Sprague-Dawley rat assessed as inhibition of maximal electroshock-induced seizures at 30 mg/kg, po after 2 hrs
[23] = system: Rattus norvegicus; assay: Anticonvulsant activity in Sprague-Dawley rat assessed as inhibition of maximal electroshock-induced seizures at 30 mg/kg, po after 4 hrs
[24] = system: Rattus norvegicus; assay: Anticonvulsant activity in Sprague-Dawley rat assessed as inhibition of maximal electroshock-induced seizures at 30 mg/kg, po after 30 mins
[25] = organism: Rattus norvegicus; assay: Protective index, ratio of TD50 for rat to ED50 for maximal electroshock-induced rat seizure model
[26] = system: Rattus norvegicus; assay: Anticonvulsant activity in Sprague-Dawley rat assessed as inhibition of maximal electroshock-induced seizures at 30 mg/kg, po after 15 mins

## CC(C)(C)C(=O)NCc1ccc(S(N)(=O)=O)cc1
[1]
  Activity: inactive
[2]
  Activity: inactive
[3]
  Activity: inactive
[4]
  Activity: inactive
[5]
  Activity: inactive
[6]
  Activity: inactive
[7]
  Activity: inactive
[8]
  Activity: inactive
[9]
  Activity: inactive
[10]
  Activity: inactive
[11]
  Activity: inactive
[12]
  Activity: inactive
[13]
  Activity: Non-toxic
[14]
  Activity: Non-toxic
[15]
  Activity: Non-toxic
[16]
  Activity: Non-toxic
[17]
  Activity: Non-toxic
[18]
  Activity: Non-toxic

## CCCC(CCC)C(=O)Nc1ccc(S(N)(=O)=O)cc1
[19]
  ED50: 21 mg/kg

## CCCC(C(=O)Nc1ccc(S(N)(=O)=O)cc1)C(C)(C)C (stereo not given)
[1]
  Activity: inactive
[2]
  Activity: inactive
[3]
  Activity: inactive
[4]
  Activity: inactive
[5]
  Activity: inactive
[6]
  Activity: inactive
[7]
  Activity: inactive
[8]
  Activity: inactive
[9]
  Activity: inactive
[10]
  Activity: inactive
[11]
  Activity: inactive
[12]
  Activity: inactive
[13]
  Activity: Non-toxic
[14]
  Activity: Non-toxic
[15]
  Activity: Non-toxic
[16]
  Activity: Non-toxic
[17]
  Activity: Non-toxic
[18]
  Activity: Non-toxic
[20]
  Activity: Non-toxic
[21]
  Activity: inactive
[22]
  Activity: inactive
[23]
  Activity: inactive
[24]
  Activity: inactive

## CC(C)C(C(=O)Nc1ccc(S(N)(=O)=O)cc1)C(C)(C)C (stereo not given)
[1]
  Activity: inactive
[2]
  Activity: inactive
[3]
  Activity: inactive
[4]
  Activity: inactive
[5]
  Activity: inactive
[6]
  Activity: inactive
[8]
  Activity: inactive
[9]
  Activity: inactive
[10]
  Activity: Active
[11]
  Activity: Active
[12]
  Activity: inactive
[13]
  Activity: Non-toxic
[14]
  Activity: Non-toxic
[15]
  Activity: Non-toxic
[16]
  Activity: Non-toxic
[17]
  Activity: Non-toxic
[18]
  Activity: Non-toxic
[25]
  Ratio TD50/ED50: >27.7
[20]
  Activity: Non-toxic
[19]
  ED50: 18 mg/kg
[21]
  Activity: inactive
[22]
  Activity: inactive
[24]
  Activity: inactive
[26]
  Activity: inactive

## CCC(CC)C(=O)NCCc1ccc(S(N)(=O)=O)cc1
[1]
  Activity: inactive
[2]
  Activity: inactive
[3]
  Activity: inactive
[4]
  Activity: inactive
[5]
  Activity: inactive
[6]
  Activity: inactive
[7]
  Activity: inactive
[8]
  Activity: inactive
[9]
  Activity: Active
[11]
  Activity: Active
[12]
  Activity: inactive
[13]
  Activity: Non-toxic
[14]
  Activity: Non-toxic
[15]
  Activity: Non-toxic
[16]
  Activity: Non-toxic
[17]
  Activity: Non-toxic
[18]
  Activity: Non-toxic
[20]
  Activity: Non-toxic

## CC1(C)C(C(=O)Nc2ccc(S(N)(=O)=O)cc2)C1(C)C
[19]
  ED50: 26 mg/kg
